Source: ChEMBL document CHEMBL1153377, “8-Bromo-9-alkyl adenine derivatives as tools for developing new adenosine A2A and A2B receptors ligands” (Bioorg Med Chem, 2009)

Key:
Adenosine receptor A3 = biological target: T1, Adenosine receptor A3 (Homo sapiens, UniProt P0DMS8); assay: Displacement of [3H]NECA from human adenosine A3 receptor expressed in CHO cells; format: cell-based
T1 sequence (P0DMS8 whole entry): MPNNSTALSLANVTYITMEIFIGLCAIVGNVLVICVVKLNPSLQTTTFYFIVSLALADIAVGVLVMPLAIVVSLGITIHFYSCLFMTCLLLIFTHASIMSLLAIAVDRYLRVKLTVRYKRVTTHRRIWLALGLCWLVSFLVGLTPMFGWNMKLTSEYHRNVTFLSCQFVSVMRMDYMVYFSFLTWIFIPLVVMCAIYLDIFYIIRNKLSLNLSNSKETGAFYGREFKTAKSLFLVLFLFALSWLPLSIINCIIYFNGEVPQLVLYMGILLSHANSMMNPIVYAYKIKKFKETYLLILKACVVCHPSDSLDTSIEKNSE
Method in brief: (§1)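 CHO cells stably expressing human receptor; membranes from a two-step spin (1000 g, then 100,000 g), resuspended in binding buffer, stored -80 °C. Competition with [3H]NECA at 30 nM (A2A) or 10 nM (A3); nonspecific binding defined with […]. Ki derived from competition experiments.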

Adenosine receptor A2b = biological target: T2, Adenosine receptor A2b (Homo sapiens, UniProt P29275); assay: Antagonist activity at human adenosine A2B receptor expressed in CHO cells assessed as inhibition of NECA-stimulated adenylyl cyclase activity; format: functional, cell-based
T2 sequence (P29275 whole entry): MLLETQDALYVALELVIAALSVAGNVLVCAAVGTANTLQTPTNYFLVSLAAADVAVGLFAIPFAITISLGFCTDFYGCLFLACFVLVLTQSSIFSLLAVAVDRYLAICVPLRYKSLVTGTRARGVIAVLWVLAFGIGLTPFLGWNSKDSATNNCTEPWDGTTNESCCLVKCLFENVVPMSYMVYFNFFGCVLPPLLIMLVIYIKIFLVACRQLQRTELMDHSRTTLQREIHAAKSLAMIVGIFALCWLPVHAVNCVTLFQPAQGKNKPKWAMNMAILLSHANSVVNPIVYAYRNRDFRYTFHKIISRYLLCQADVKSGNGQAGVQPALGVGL
Method in brief: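 Membranes from CHO cells stably transfected with human A2B receptor, prepared by a single high-speed centrifugation of the homogenate, resuspended in 50 mM Tris/HCl pH 7.4 and used at once. Inhibition of NECA-stimulated adenylyl cyclase activity measured; IC50 converted to Ki by Cheng-Prusoff equation.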

Adenosine receptor A2a = Adenosine receptor A2a (Homo sapiens, UniProt P29274); assay: Displacement of [3H]NECA from human adenosine A2A receptor expressed in CHO cells; format: cell-based; method in brief: as §1
Adenosine receptor A1 = biological target: T3, Adenosine receptor A1 (Homo sapiens, UniProt P30542); assay: Displacement of [3H]CCPA from human adenosine A1 receptor expressed in CHO cells; format: cell-based
T3 sequence (P30542 whole entry): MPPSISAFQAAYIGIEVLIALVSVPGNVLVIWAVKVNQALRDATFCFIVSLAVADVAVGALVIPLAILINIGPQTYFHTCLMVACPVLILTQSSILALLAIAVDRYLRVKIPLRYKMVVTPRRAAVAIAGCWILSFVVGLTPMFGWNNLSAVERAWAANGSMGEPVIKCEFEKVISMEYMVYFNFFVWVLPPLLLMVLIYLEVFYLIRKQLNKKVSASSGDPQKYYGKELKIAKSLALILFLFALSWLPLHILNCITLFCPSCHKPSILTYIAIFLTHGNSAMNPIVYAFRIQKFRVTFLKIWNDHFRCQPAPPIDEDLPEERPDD
Method in brief: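 Membranes from CHO cells stably expressing human A1 receptor (1000 g spin to clear nuclei, then 100,000 g pellet, stored -80 °C in binding buffer). Competition binding with 1 nM [3H]CCPA; nonspecific binding defined with 1 mM theophylline. Ki calculated from competition curves.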

Adenosine receptor A2a, sequence (P29274 whole entry): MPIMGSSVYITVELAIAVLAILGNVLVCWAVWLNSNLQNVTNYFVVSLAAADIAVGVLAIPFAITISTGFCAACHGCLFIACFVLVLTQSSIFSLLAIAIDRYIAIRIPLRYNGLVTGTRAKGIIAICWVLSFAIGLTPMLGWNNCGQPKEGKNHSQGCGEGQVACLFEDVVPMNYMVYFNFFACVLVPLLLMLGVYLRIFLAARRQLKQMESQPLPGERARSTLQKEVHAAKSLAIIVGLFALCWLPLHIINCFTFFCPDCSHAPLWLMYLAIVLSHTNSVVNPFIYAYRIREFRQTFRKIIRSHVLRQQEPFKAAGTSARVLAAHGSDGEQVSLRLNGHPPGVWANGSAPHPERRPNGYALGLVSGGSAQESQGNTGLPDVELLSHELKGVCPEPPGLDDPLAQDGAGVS

| Ki (Adenosine receptor A3) [µM] | Ki (Adenosine receptor A2b) [µM] | Ki (Adenosine receptor A2a) [µM] | Ki (Adenosine receptor A1) [µM] | SMILES |
| --- | --- | --- | --- | --- |
| ≥ 100 | > 30 | 6.1 | 6.7 | Nc1ncnc2c1nc(Br)n2Cc1ccccc1 |
| 13 | > 30 | 1.8 | 10 | Nc1ncnc2c1ncn2C1CCCC1 |
| > 100 | > 30 | 2.2 | 7.4 | CCn1cnc2c(N)ncnc21 |
| > 100 | > 30 | 9.6 | > 100 | Nc1ncnc2c1ncn2CCc1ccccc1 |
| > 100 | > 30 | 3.9 | > 100 | Nc1ncnc2c1ncn2CCCO |
| 15 | 1.1 | 0.074 | 0.83 | CC(C)n1c(Br)nc2c(N)ncnc21 |
| > 100 | > 30 | > 100 | > 100 | Nc1ncnc2ncn(CCCO)c12 |
| > 100 | > 30 | 12 | 20 | CC(C)n1cnc2ncnc(N)c21 |
| > 100 | > 30 | 18 | > 100 | CCCn1cnc2ncnc(N)c21 |
| > 100 | > 30 | > 100 | > 100 | Cn1cnc2ncnc(N)c21 |
| > 100 | > 30 | 7.8 | > 100 | CCCCn1cnc2c(N)ncnc21 |
| 4.2 | 0.86 | 1.9 | 1 | Nc1ncnc2c1nc(Br)n2C1CCCC1 |
| > 100 | > 30 | 30 | > 100 | CCn1cnc2ncnc(N)c21 |
| 33 | 17 | 4.8 | 8.7 | Nc1ncnc2c1ncn2C1CCC1 |
| > 100 | 19 | 16 | 34 | CCC(C)n1cnc2c(N)ncnc21 (stereo not given) |
| > 100 | > 30 | > 100 | > 100 | Nc1ncnc2ncn(CCO)c12 |
| 28 | 0.84 | 0.052 | 0.28 | CCn1c(Br)nc2c(N)ncnc21 |
| > 100 | > 30 | 2.3 | > 100 | Nc1ncnc2c1ncn2C1CC1 |
| > 100 | > 30 | > 100 | > 100 | CC(C)Cn1cnc2ncnc(N)c21 |
| > 100 | 2.8 | 0.62 | 1.5 | Nc1ncnc2c1nc(Br)n2CCO |
| 15 | 4.2 | 6 | 4.9 | CC(C)Cn1c(Br)nc2c(N)ncnc21 |
| > 100 | > 30 | > 100 | > 100 | Nc1ncnc2c1nc(Br)n2C1CCCCCC1 |
| > 100 | > 30 | > 100 | > 100 | Nc1ncnc2ncn(CC(O)CO)c12 (stereo not given) |
| ≥ 100 | 1.7 | 9.6 | 9.4 | CCCn1cnc2c(N)ncnc21 |
| > 100 | > 30 | > 100 | > 100 | CCC(C)n1cnc2ncnc(N)c21 (stereo not given) |

| Ki (Adenosine receptor A3) [µM] | Ki (Adenosine receptor A2b) [µM] | Ki (Adenosine receptor A2a) [µM] | Ki (Adenosine receptor A1) [µM] | SMILES |
| --- | --- | --- | --- | --- |
| 3.2 | 5.1 | 0.085 | 1 | Nc1ncnc2c1nc(Br)n2CCCO |
| > 100 | > 30 | > 100 | > 100 | CC(O)Cn1cnc2ncnc(N)c21 (stereo not given) |
| ≥ 100 | 0.64 | 1.1 | 2.9 | CC(O)Cn1c(Br)nc2c(N)ncnc21 (stereo not given) |
| > 30 | > 30 | 4.9 | 12 | Nc1ncnc2c1nc(Br)n2CCc1ccccc1 |
| > 100 | > 30 | > 100 | > 100 | CC(C)Cn1cnc2c(N)ncnc21 |
| > 100 | > 30 | 3.1 | 29 | CC(O)Cn1cnc2c(N)ncnc21 (stereo not given) |
| > 100 | 5.6 | 0.73 | 3.2 | CCCCn1c(Br)nc2c(N)ncnc21 |
| ≥ 100 | 7.1 | 4 | 16 | Nc1ncnc2c1nc(Br)n2CC(O)CO (stereo not given) |
| ≥ 100 | 0.2 | 0.3 | 1.1 | CCCn1c(Br)nc2c(N)ncnc21 |
| 20 | 4.6 | 0.73 | 8.4 | C=CCn1c(Br)nc2c(N)ncnc21 |
| > 100 | > 30 | 1.6 | 4.9 | C=CCCn1c(Br)nc2c(N)ncnc21 |
| 15 | 1.2 | 0.39 | 3.1 | CCC(C)n1c(Br)nc2c(N)ncnc21 (stereo not given) |
| > 100 | 0.72 | 0.12 | 0.57 | Cn1c(Br)nc2c(N)ncnc21 |
| > 100 | > 30 | 8.5 | > 100 | C=CCCn1cnc2c(N)ncnc21 |
| 6.2 | 4.1 | 0.66 | 2.2 | Nc1ncnc2c1nc(Br)n2C1CCC1 |
| 11 | > 30 | 15 | 4.6 | Nc1ncnc2c1nc(Br)n2C1CCCCC1 |
| > 100 | > 30 | 11 | > 100 | Nc1ncnc2c1ncn2C1CCCCCC1 |
| > 100 | > 30 | > 100 | > 100 | Nc1ncnc2c1ncn2C1CCCCC1 |
| > 10 | > 30 | 3.2 | 33 | Nc1ncnc2nc(Br)[nH]c12 |
| > 100 | > 30 |  | 12 | Cn1cnc2c(N)ncnc21 |
| > 100 | 16 | 4.1 | 4.3 | CC(C)n1cnc2c(N)ncnc21 |
| > 100 | > 30 | 11 | 29 | Nc1ncnc2c1ncn2CCO |
| > 100 | > 30 | 8.5 | > 100 | Nc1ncnc2c1ncn2Cc1ccccc1 [9-BENZYL-9H-ADENINE] |
| > 100 | > 30 | 8.5 | > 100 | Nc1ncnc2c1ncn2C[C@H](O)CO [(S)-DHPA] |
